Test results from ChEMBL document CHEMBL1157327, “Antimicrobial dialkylresorcinols from Pseudomonas sp. Ki19” (2006).
≈ marks a conversion by molar mass, not a printed value.

What was measured:
Type in all cases: functional
Fusarium culmorum [1] = experiment: Antifungal activity against Fusarium culmorum assessed as total inhibition of cell growth/spore germination after 72 hrs
Procedure, shortened: (§1)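 Spore germination/growth inhibition was read in microtiter plates with compounds up to 100 µg/mL. Plates were incubated in darkness at 27-28 °C: D. sorokiniana 48 h, F. culmorum 72 h, A. fumigatus 96 h. Visual scores ran from 3 (full inhibition, like sterile medium) through 1 (detectable) to 0 (like untreated spore suspension). Triplicates, repeated once.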

Candida albicans [2] = experiment: Antifungal activity against Candida albicans assessed as total inhibition of cell growth/spore germination after 24 hrs
Procedure, shortened: (§2)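 Microtiter-plate cell growth inhibition, compounds tested up to 100 µg/mL, incubated at 37 °C for 24 h. Total inhibition was taken as full inhibition of growth. Tests run in triplicate and repeated once.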

Fusarium culmorum [3] = experiment: Antifungal activity against Fusarium culmorum assessed as detectable inhibition of growth after 72 hrs; procedure, shortened: as §1
Drechslera [4] = experiment: Antifungal activity against Drechslera sorokiniana assessed as detectable inhibition of growth after 48 hrs; procedure, shortened: as §1
Aspergillus fumigatus [5] = experiment: Antifungal activity against Aspergillus fumigatus assessed as total inhibition of cell growth/spore germination after 96 hrs; procedure, shortened: as §1
Aspergillus fumigatus [6] = experiment: Antifungal activity against Aspergillus fumigatus assessed as detectable inhibition of growth after 96 hrs; procedure, shortened: as §1
Staphylococcus aureus [7] = experiment: Antibacterial activity against Staphylococcus aureus assessed as total inhibition of cell growth/spore germination after 24 hrs; procedure, shortened: as §2
Staphylococcus aureus [8] = experiment: Antibacterial activity against Staphylococcus aureus assessed as detectable inhibition of growth after 24 hrs; procedure, shortened: as §2
Candida albicans [9] = experiment: Antifungal activity against Candida albicans assessed as detectable inhibition of growth after 24 hrs; procedure, shortened: as §2
Drechslera [10] = experiment: Antifungal activity against Drechslera sorokiniana assessed as total inhibition of cell growth/spore germination after 48 hrs; procedure, shortened: as §1
[11] = system: Pseudomonas savastanoi pv. savastanoi; experiment: Antibacterial activity against Pseudomonas savastanoi pv. savastanoi CCM 3580 assessed as detectable inhibition of growth after 24 hrs; conditions: CCM 3580, 24 h
Procedure, shortened: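 Microtiter-plate bioassay of cell growth inhibition; compounds tested up to 100 µg/mL; plates incubated in darkness at 27-28 °C for 24 h; growth scored visually on a 0-3 scale (3 full inhibition like sterile-medium control, 1 detectable inhibition, 0 like untreated cell suspension); value is lowest concentration giving detectable inhibition; triplicate, repeated once.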

| SMILES | MIC (Fusarium culmorum [1]) | MIC (Candida albicans [2]) | MIC (Fusarium culmorum [3]) | MIC (Drechslera [4]) | MIC (Aspergillus fumigatus [5]) | MIC (Aspergillus fumigatus [6]) | MIC (Staphylococcus aureus [7]) | MIC (Staphylococcus aureus [8]) | MIC (Candida albicans [9]) | MIC (Drechslera [10]) | MIC [11] |
| --- | --- | --- | --- | --- | --- | --- | --- | --- | --- | --- | --- |
| CCCCCCc1c(O)cc(CCC)cc1O | 50 µg/mL (≈ 212 µM) | 50 µg/mL (≈ 212 µM) | 10 µg/mL (≈ 42.3 µM) | 50 µg/mL (≈ 212 µM) | 50 µg/mL (≈ 212 µM) | 10 µg/mL (≈ 42.3 µM) | 3 µg/mL (≈ 12.7 µM) | 2 µg/mL (≈ 8.46 µM) |  |  |  |
| CCCCCCc1c(O)cc(C)cc1O | 50 µg/mL (≈ 240 µM) |  | 10 µg/mL (≈ 48 µM) |  | 50 µg/mL (≈ 240 µM) | 10 µg/mL (≈ 48 µM) | 2 µg/mL (≈ 9.6 µM) | 1 µg/mL (≈ 4.8 µM) | 50 µg/mL (≈ 240 µM) | 50 µg/mL (≈ 240 µM) |  |
| CCCCCCc1c(O)cc(CCCCC)cc1O [RESORSTATIN] | 50 µg/mL (≈ 189 µM) |  |  | 50 µg/mL (≈ 189 µM) |  | 50 µg/mL (≈ 189 µM) | 7 µg/mL (≈ 26.5 µM) | 6 µg/mL (≈ 22.7 µM) | 50 µg/mL (≈ 189 µM) |  | 50 µg/mL (≈ 189 µM) |
| CN[C@@H]1[C@H](O[C@H]2[C@H](O[C@H]3[C@H](O)[C@@H](O)[C@H](N=C(N)N)[C@@H](O)[C@@H]3N=C(N)N)O[C@@H](C)[C@]2(O)C=O)O[C@@H](CO)[C@H](O)[C@H]1O [STREPTOMYCIN] |  |  |  |  |  |  | 10 µg/mL (≈ 17.2 µM) |  |  |  |  |
| C=CCOC(Cn1ccnc1)c1ccc(Cl)cc1Cl (stereo not drawn) [ENILCONAZOLE] | 5 µg/mL (≈ 16.8 µM) |  |  |  | 5 µg/mL (≈ 16.8 µM) |  |  |  |  | 0.1 µg/mL (≈ 0.336 µM) |  |
| C[C@@H]1[C@H](O)[C@@H](C)/C=C/C=C/C=C/C=C/C=C/C=C/C=C/[C@H](O[C@@H]2O[C@H](C)[C@@H](O)[C@H](N)[C@@H]2O)C[C@@H]2O[C@](O)(C[C@@H](O)C[C@@H](O)[C@H](O)CC[C@@H](O)C[C@@H](O)CC(=O)O[C@H]1C)C[C@H](O)[C@H]2C(=O)O [AMPHOTERICIN B] | 40 µg/mL (≈ 43.3 µM) | 40 µg/mL (≈ 43.3 µM) |  |  | 40 µg/mL (≈ 43.3 µM) |  |  |  |  | 4 µg/mL (≈ 4.33 µM) |  |
| CCCCCCC1=C(O)C(=O)C(CCCCC)=CC1=O |  | 100 µg/mL (≈ 359 µM) |  |  |  |  | 100 µg/mL (≈ 359 µM) |  |  |  |  |
| CCCCc1c(O)cc(CCC)cc1O | 50 µg/mL (≈ 240 µM) |  |  | 50 µg/mL (≈ 240 µM) |  | 50 µg/mL (≈ 240 µM) | 5 µg/mL (≈ 24 µM) |  | 50 µg/mL (≈ 240 µM) |  |  |
